Measurements published in ChEMBL document CHEMBL2440018 (J Med Chem, 2013).
The source made the active and inactive calls. The calls are words filed in the database; no cut-off is given here.

Experiments:
[1] = target: MMP-2/MMP-9 (Homo sapiens) (UniProt P08253+P14780); assay: Selectivity ratio of Ki for human recombinant MMP-9 catalytic domain to Ki for human recombinant MMP-2
[2] = target: T1, Matrilysin (Homo sapiens) (UniProt P09237); assay: Inhibition of human recombinant MMP-7 at 50 uM by fluorescence spectrophotometric analysis relative to control
T1 sequence (whole entry): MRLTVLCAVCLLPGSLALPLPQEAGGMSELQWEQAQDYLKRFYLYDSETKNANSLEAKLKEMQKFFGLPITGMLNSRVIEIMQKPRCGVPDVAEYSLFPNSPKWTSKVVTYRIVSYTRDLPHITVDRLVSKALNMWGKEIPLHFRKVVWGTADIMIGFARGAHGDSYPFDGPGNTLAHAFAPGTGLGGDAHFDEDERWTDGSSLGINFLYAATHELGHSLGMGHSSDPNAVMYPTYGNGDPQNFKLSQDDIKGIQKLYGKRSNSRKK

[3] = target: Stromelysin-1 (Homo sapiens) (UniProt P08254); assay: Inhibition of human recombinant MMP-3 catalytic domain at 50 uM by fluorescence spectrophotometric analysis relative to control
[4] = target: T2, Interstitial collagenase (Homo sapiens) (UniProt P03956); assay: Inhibition of human recombinant MMP-1 catalytic domain at 50 uM by fluorescence spectrophotometric analysis relative to control
T2 sequence (whole entry): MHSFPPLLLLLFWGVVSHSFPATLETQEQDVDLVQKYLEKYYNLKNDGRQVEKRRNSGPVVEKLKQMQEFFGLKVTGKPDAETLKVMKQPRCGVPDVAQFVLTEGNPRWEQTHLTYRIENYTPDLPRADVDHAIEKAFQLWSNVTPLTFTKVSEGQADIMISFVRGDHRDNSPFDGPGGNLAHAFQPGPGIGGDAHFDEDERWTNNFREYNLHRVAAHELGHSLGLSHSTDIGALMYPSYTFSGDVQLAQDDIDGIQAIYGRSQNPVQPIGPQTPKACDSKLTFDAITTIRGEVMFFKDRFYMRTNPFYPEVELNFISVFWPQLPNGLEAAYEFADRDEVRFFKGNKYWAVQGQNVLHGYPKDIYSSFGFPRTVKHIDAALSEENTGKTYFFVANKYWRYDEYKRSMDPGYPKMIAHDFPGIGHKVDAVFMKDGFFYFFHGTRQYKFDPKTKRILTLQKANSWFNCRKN

[5] = target: T3, Matrix metalloproteinase-14 (Homo sapiens, UniProt P50281); assay: Inhibition of human recombinant MMP-14 catalytic domain using MOCAcPLGLA2pr(Dnp)AR-NH2 as substrate by fluorescence spectrophotometric analysis
[6] = target: T4, Matrix metalloproteinase-9 (Homo sapiens, UniProt P14780); assay: Inhibition of human recombinant MMP-9 catalytic domain using MOCAcPLGLA2pr(Dnp)AR-NH2 as substrate by fluorescence spectrophotometric analysis
T4 sequence (P14780 whole entry, the tested form may be a part): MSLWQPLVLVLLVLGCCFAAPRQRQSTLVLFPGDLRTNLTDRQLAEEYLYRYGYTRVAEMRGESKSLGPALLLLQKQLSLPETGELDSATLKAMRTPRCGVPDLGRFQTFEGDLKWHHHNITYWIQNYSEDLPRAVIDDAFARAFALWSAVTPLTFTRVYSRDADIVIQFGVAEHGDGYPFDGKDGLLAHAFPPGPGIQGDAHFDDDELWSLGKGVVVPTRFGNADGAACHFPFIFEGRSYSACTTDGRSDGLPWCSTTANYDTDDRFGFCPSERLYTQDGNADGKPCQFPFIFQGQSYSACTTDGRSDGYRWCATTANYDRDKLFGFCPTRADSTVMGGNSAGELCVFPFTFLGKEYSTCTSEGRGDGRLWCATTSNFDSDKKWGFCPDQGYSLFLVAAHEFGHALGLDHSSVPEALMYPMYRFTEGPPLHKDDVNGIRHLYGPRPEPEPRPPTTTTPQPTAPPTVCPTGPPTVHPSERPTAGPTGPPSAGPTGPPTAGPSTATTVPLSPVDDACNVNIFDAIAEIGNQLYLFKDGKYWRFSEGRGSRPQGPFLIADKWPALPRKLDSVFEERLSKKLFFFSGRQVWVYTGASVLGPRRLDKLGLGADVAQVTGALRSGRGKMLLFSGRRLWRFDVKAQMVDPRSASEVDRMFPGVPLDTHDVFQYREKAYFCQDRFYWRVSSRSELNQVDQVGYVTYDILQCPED

[7] = target: 72 kDa type IV collagenase (Homo sapiens, UniProt P08253); assay: Inhibition of human recombinant MMP-2 using MOCAcPLGLA2pr(Dnp)AR-NH2 as substrate by fluorescence spectrophotometric analysis
Chain of 72 kDa type IV collagenase (P08253 whole entry, the tested form may be a part): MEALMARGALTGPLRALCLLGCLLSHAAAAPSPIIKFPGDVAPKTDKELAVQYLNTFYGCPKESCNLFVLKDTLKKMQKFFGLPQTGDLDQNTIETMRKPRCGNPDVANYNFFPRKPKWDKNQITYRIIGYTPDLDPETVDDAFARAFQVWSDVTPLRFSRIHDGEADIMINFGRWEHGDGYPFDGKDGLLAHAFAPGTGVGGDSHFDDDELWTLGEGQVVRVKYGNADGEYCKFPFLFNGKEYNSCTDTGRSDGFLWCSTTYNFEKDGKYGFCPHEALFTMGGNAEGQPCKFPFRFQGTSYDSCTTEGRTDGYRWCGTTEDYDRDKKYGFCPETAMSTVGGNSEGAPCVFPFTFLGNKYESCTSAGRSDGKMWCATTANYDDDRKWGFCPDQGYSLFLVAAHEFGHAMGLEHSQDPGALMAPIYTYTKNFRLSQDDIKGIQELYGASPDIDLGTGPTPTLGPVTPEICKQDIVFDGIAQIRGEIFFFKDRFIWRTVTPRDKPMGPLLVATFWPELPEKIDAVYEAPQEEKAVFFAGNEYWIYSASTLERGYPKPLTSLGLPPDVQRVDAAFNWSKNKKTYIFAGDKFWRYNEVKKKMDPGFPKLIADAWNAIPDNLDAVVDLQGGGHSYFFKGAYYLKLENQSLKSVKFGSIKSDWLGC

[8] = target: MMP-2/MMP-14 (Homo sapiens) (UniProt P50281+P08253); assay: Selectivity ratio of Ki for human recombinant MMP-14 catalytic domain to Ki for human recombinant MMP-2
[9] = species on record: Homo sapiens; assay: Selectivity ratio of Ki for human recombinant MMP-8 catalytic domain to Ki for human recombinant MMP-2
[10] = target: Stromelysin-1 (Homo sapiens) (UniProt P08254); assay: Inhibition of human recombinant MMP-3 catalytic domain at 30 uM by fluorescence spectrophotometric analysis relative to control
[11] = target: T3, Matrix metalloproteinase-14; assay: Inhibition of human recombinant MMP-14 catalytic domain using MOCAcPLGLA2pr(Dnp)AR-NH2 as substrate at 50 uM by fluorescence spectrophotometric analysis relative to control
[12] = target: T4, Matrix metalloproteinase-9; assay: Inhibition of human recombinant MMP-9 catalytic domain using MOCAcPLGLA2pr(Dnp)AR-NH2 as substrate at 50 uM by fluorescence spectrophotometric analysis relative to control
[13] = system: Liver; assay: Half life in rat liver S9 fraction at 10 uM by reversed-phase UPLC/ESI-MRM analysis; assay type: ADME, subcellular; details: s9, 10 µM
Procedure, shortened: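 Male rat liver S9 (1.0 mg) with 0.5 mM NADPH and 10 µM compound (both final) in 50 mM potassium phosphate, pH 7.4, at 37 °C, sampled over time. Aliquots were stopped with acetonitrile containing internal standard, and the supernatant was run by UPLC/ESI-MRM. Half-lives used first-order kinetics on peak-area ratios to internal standard.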

SMILES | Ratio Ki [1] | inhibition [2] | inhibition [3] | inhibition [4] | Ki [5] [µM] | Ki [6] [µM] | Ki [7] [µM] | Ratio Ki [8] | Ratio Ki [9] | inhibition [10] [%] | inhibition [11] [%] | inhibition [12] [%] | t1/2 [13] [min]
CCCOC(=O)Oc1ccc(Oc2ccc(S(=O)(=O)CC3CS3)cc2)cc1 (stereo unspecified) | 2 | 10% | 29% | inactive | 2.8 | 1 | 0.31 | – | – | – | – | – | –
CCCOC(=O)Nc1ccc(Oc2ccc(S(=O)(=O)CC3CS3)cc2)cc1 (stereo unspecified) | 2 | inactive | 27% | inactive | 2.1 | 1.1 | 0.49 | – | – | – | – | – | –
CCCNC(=O)Oc1ccc(Oc2ccc(S(=O)(=O)CC3CS3)cc2)cc1 (stereo unspecified) | 20 | 2% | 38% | inactive | 27 | 52 | 0.76 | 20 | 20 | – | – | – | –
COC(=O)Oc1ccc(Oc2ccc(S(=O)(=O)CC3CS3)cc2)cc1 (stereo unspecified) | 2 | 11% | – | 7% | 2.4 | 0.23 | 0.16 | – | – | 31 | – | – | –
CC(C)NC(=O)Nc1ccc(Oc2ccc(S(=O)(=O)CC3CS3)cc2)cc1 (stereo unspecified) | 20 | 6% | 4% | inactive | – | – | 0.42 | 20 | 20 | – | 37 | 26 | –
CCOC(=O)Nc1ccc(Oc2ccc(S(=O)(=O)CC3CS3)cc2)cc1 (stereo unspecified) | – | inactive | 37% | inactive | 1.9 | – | 0.29 | – | – | – | – | – | 24.8
CCCNC(=O)Nc1ccc(Oc2ccc(S(=O)(=O)CC3CS3)cc2)cc1 (stereo unspecified) | 20 | inactive | 18% | inactive | – | – | 0.56 | 20 | 20 | – | 8 | 7 | –
CC(C)OC(=O)Nc1ccc(Oc2ccc(S(=O)(=O)CC3CS3)cc2)cc1 (stereo unspecified) | 2 | inactive | inactive | inactive | 2.5 | 2.7 | 0.68 | – | – | – | – | – | –
